Legend:
[1] = target: Cathepsin B (Homo sapiens, UniProt P07858); assay: Binding affinity against cathepsin B
[2] = target: Cathepsin S (Homo sapiens, UniProt P25774); assay: Binding affinity of compound was evaluated against cathepsin S.
[3] = target: T1, Cathepsin K (Homo sapiens, UniProt P43235); assay: Binding affinity against cathepsin K
T1 sequence (P43235 whole entry): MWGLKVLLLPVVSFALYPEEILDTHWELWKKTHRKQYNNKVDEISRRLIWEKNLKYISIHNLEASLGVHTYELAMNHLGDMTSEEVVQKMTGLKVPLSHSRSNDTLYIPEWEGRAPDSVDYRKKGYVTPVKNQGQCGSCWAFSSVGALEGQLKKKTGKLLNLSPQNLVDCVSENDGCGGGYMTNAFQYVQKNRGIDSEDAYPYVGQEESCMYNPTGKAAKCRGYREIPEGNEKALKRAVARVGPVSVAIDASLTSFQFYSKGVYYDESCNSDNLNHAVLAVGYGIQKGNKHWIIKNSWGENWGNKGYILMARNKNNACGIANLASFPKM

[4] = target: Procathepsin L (Homo sapiens, UniProt P07711); assay: Binding affinity of compound was evaluated against cathepsin L.
Procedure, shortened: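 Then Z-Phe-Arg-AMC 10 µM (at Km) added. AMC release followed kinetically (ex355/em460) at room temperature, with inhibitor-free controls. Apparent Ki by Morrison or Henderson tight-binding fit.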

Procathepsin L, sequence (P07711 whole entry): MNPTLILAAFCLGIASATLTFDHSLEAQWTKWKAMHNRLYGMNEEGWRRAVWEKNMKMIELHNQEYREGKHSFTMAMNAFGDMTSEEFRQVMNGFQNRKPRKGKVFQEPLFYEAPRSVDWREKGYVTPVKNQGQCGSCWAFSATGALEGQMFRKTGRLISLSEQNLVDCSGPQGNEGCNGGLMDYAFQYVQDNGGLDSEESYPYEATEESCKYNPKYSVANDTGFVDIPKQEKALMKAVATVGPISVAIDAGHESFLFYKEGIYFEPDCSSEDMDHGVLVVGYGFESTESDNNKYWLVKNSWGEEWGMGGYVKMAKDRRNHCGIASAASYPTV
Cathepsin S, sequence (P25774 whole entry): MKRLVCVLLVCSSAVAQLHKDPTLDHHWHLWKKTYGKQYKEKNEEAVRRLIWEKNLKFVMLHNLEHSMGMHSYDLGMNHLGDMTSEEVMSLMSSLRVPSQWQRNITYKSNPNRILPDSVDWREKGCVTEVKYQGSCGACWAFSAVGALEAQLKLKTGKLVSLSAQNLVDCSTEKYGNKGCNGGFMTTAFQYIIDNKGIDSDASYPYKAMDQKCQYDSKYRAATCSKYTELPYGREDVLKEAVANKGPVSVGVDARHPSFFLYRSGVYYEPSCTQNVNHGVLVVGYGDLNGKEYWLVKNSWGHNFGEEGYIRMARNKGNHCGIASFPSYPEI

Structure (SMILES) | Ki [1] | Ki [2] | Ki [3] | Ki [4]
COCC(=O)[C@H](CCc1ccccc1)NC(=O)[C@H](CC(C)C)NC(=O)OCc1ccccc1 | > 150000 nM | 1960 nM | 607 nM | 22300 nM
CCC(C)[C@H](NC(=O)c1cccc(C(N)=O)c1)C(=O)N[C@@H](CCc1ccccc1)C(=O)CO (some centres not stated) | 1440 nM | 88 nM | 111 nM | 790 nM
CC(C)C[C@H](NC(=O)OCc1ccccc1)C(=O)N[C@@H](CCc1ccccc1)C(=O)CO | 34700 nM | 188 nM | 25 nM | 640 nM
CCCC[C@H](NC(=O)[C@@H](NC(=O)c1cccc(C(N)=O)c1)C(C)CC)C(=O)CO (some centres not stated) | 1140 nM | 110 nM | 110 nM | 760 nM
CCC(C)[C@H](NC(=O)OCc1ccccc1)C(=O)N[C@@H](CCc1ccccc1)C(=O)CO (some centres not stated) | 32200 nM | 811 nM | 67 nM | 3000 nM

The next lines start with the values.

Ki [1] | Ki [2] | Ki [3] | Ki [4] | Structure (SMILES)
119000 nM | 451 nM | 1000 nM | 6340 nM | CC(C)C[C@H](NC(=O)OCc1ccccc1)C(=O)N[C@@H](CCc1ccccc1)C(=O)COCc1ccccc1
1950 nM | 46 nM | 3 nM | 17 nM | CC(C)C[C@H](NC(=O)c1ccc(CN)cc1)C(=O)N[C@@H](CCc1ccccc1)C(=O)CO
> 150000 nM | 4500 nM | 947 nM | 16700 nM | CCOCC(=O)[C@H](CCc1ccccc1)NC(=O)[C@H](CC(C)C)NC(=O)OCc1ccccc1
1250 nM | 460 nM | 20 nM | 130 nM | CCCC[C@H](NC(=O)[C@@H](NC(=O)c1ccc(CN)cc1)C(C)CC)C(=O)CO (some centres not stated)
270 nM | 180 nM | 4 nM | 81 nM | CCC(C)[C@H](NC(=O)c1cccc(CN)c1)C(=O)N[C@@H](CCc1ccccc1)C(=O)CO (some centres not stated)
519000 nM |  | 1440 nM |  | CC(=O)[C@H](CCc1ccccc1)NC(=O)[C@H](CC(C)C)NC(=O)OCc1ccccc1

From ChEMBL document CHEMBL1135207, “Novel route to the synthesis of peptides containing 2-amino-1'-hydroxymethyl ketones and their application as cathepsin K inhibitors” (Bioorg Med Chem Lett, 2002)
